Source: publication PMC5161678 (Clinical cancer research : an official journal of the …, 2016)

Key:
[1] = biological target: T1, CSF-1R (Homo sapiens, UniProt P07333); assay: CSF-1R phosphorylation sandwich ELISA in CSF-1 treated monocytes; assay type: cell-based; conditions: recombinant CSF-1 10 ng/mL, 5 minutes, fedratinib 5 μM, pacritinib 1 μM
[2] = test system: nurse-like cells (NLC); assay: NLC generation and survival in CLL patient PBMC cultures; assay type: cell-based, human; conditions: pacritinib 1 μM; for NLC survival: CLL PBMC cultured 7–10 days, ruxolitinib 5 μM; for NLC survival / intact NLC by morphology: fedratinib 5 μM; for intact NLC by morphology: established NLC cultures treated for 24 hours
How it was run: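 PBMC from CLL patients not on therapy were plated at 3–5 × 10^6 cells/mL in RPMI with 10% FBS at 37°C, 5% CO2 for 7–10 days, then given test compound or DMSO vehicle. NLC were counted by morphology in five high-power fields or as high forward/side-scatter events by flow cytometry. Viability was read by annexin V/PI. For some cultures, CLL cells were gently removed before treatment.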

[3] = test system: CD5+CD19+ CLL B-cells; assay: CLL B-cell viability by Annexin V/PI staining in NLC cocultures; assay type: cell-based, human; conditions: for CLL viability: long-term NLC/CLL cocultures, ruxolitinib 5 μM, fedratinib 5 μM, pacritinib 1 μM
[4] = test system: CSF-1R; conditions: CSF-1R in vitro; cited from earlier work
[5] = in vivo; cited from earlier work
[6] = biological target: T1, CSF-1R; assay: in vitro radiometric kinase assay; assay type: biochemical
[7] = test system: ERK and AKT; assay: ERK and AKT phosphorylation in CSF-1 treated monocytes; assay type: cell-based, human; conditions: pacritinib
How it was run: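 Healthy-donor monocytes were CD14 bead-selected from PBMC, cultured overnight, then stimulated 5 min with recombinant human CSF-1 (10 ng/mL) plus test compound or DMSO vehicle. Lysis buffer: Tris pH 7.5, EDTA, NaCl, NP-40, deoxycholate, SDS and protease/phosphatase inhibitors. SDS-PAGE on 5–12% gradient gels, PVDF transfer, 1 h milk block. Probed for total and pT308/pS473 AKT, and total and pT202/Y204 ERK1/2.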

[8] = test system: monocyte-derived macrophages; assay: monocyte and monocyte-derived macrophage viability; assay type: cell-based, human
[9] = test system: lymphoma; conditions: cited from earlier work

T1 sequence (P07333 20-972): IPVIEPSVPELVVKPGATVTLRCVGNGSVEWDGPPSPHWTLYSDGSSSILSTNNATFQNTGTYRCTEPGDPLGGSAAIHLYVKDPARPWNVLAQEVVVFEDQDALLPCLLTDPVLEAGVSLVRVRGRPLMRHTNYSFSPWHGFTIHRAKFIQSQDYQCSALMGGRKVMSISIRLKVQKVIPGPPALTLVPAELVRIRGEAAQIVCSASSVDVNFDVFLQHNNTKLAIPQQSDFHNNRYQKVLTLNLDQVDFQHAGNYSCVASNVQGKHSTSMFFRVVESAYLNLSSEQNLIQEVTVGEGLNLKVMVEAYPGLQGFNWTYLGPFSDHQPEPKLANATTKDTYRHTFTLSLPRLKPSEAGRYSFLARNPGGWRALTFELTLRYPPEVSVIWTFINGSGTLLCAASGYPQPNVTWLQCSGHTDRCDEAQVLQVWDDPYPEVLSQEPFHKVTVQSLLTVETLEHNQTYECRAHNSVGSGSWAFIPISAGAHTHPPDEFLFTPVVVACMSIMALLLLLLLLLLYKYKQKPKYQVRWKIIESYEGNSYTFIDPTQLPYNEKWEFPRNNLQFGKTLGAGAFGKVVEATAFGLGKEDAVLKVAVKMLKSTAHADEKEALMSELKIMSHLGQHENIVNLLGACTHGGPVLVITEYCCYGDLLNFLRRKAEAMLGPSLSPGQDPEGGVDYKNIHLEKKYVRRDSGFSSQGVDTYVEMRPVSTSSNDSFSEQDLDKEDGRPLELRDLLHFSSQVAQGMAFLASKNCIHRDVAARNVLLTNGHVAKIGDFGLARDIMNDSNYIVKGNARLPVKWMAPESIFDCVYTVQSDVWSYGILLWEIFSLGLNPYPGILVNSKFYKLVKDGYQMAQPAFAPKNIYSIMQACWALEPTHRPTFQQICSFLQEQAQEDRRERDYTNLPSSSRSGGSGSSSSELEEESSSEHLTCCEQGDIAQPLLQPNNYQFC

With `Cc1cnc(Nc2ccc(OCCN3CCCC3)cc2)nc1Nc1cccc(S(=O)(=O)NC(C)(C)C)c1` [fedratinib] the “total CSF-1R phosphorylation” value [1] was “significantly reduced”, the NLC survival [2] was “significant, and near total, loss” and the “intact NLC by morphology” value [2] was “rarely observed”. For the same compound, the CLL viability [3] was “significantly reduced”, the IC50 [4] was > 1000 nM and the clinically achievable concentrations [5] was 1 to 5 µM.
With `C1=C/COCc2cc(ccc2OCCN2CCCC2)Nc2nccc(n2)-c2cccc(c2)COC/1` [pacritinib] the IC50 [6] was < 50 nM, the “IC50 (in words)” value ([6]; CSF-1R) was “low nanomolar range” and the “total CSF-1R phosphorylation” value [1] was “significantly reduced”. The “downstream phosphorylation of ERK and AKT” value [7] was “significantly impaired”, the “monocyte and monocyte-derived macrophage viability” value ([8]; CSF-1-treated monocytes, clinically achievable concentrations) was “significantly impaired” and the “signs of apoptotic cell death” value ([8]; pacritinib-treated macrophages) was “caspase 3 activation, loss of mitochondrial membrane potential, and changes in cell morphology”. The NLC survival [2] was “significant, and near total, loss”, the “viable NLC by annexin V/PI staining” value ([2]; CLL cells removed from established NLC cultures, 24 hours) was “viable NLC were no longer identified” and the “intact NLC by morphology” value [2] was “rarely observed”. For the same compound, the CLL viability [3] was “significantly reduced”, the “induction of apoptosis in CLL samples” value ([3]; paired CLL samples, ibrutinib 1 uM or pacritinib 1 uM) was “significant increase” and the tolerability ([9]; patients with lymphoma) was “well tolerated”. The clinical activity ([9]; various NHL, including CLL) was “clinical activity”.
In the case of `N#CC[C@H](C1CCCC1)n1cc(-c2ncnc3[nH]ccc23)cn1` [ruxolitinib], the NLC survival [2] is given as “modest” and the IC50 [4] is given as ~1000 nM.
